Active and inactive are the calls of the source. No cut-off for these calls is given here.
What was measured:
[1] = molecular target: T1, Polyunsaturated fatty acid lipoxygenase ALOX15 (Homo sapiens) (UniProt P16050); assay: Activation of 15-LOX in human PMN assessed as 12-HETE production at 6.2 to 40 uM pre-incubated for 15 mins before A23187, Ca2+ and Mg2+ stimulation for 1 hr by LC-MS method
T1 sequence (whole entry): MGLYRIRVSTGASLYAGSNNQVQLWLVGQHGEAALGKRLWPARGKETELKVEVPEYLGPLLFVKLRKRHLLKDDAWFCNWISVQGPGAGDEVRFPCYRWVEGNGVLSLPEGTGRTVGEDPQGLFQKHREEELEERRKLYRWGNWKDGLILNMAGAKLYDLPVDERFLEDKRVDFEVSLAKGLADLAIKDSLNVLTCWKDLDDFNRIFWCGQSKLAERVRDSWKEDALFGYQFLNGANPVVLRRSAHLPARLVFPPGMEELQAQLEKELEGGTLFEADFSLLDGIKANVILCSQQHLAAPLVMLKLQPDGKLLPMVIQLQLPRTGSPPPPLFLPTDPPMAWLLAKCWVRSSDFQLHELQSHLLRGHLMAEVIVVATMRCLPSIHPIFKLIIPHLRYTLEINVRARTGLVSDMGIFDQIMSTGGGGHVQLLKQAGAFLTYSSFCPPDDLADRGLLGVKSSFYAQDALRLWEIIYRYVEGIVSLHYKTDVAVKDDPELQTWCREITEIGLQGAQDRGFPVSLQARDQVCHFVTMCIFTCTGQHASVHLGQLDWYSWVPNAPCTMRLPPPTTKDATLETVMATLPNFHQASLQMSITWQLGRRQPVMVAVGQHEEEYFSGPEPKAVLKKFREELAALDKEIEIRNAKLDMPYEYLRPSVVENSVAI
Outline: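 PMNs preincubated 15 min at 37 °C with compound or vehicle, then stimulated 1 h at 37 °C with 10 μM A23187 plus 2 mM Ca2+ and 2 mM Mg2+. Reactions stopped with cold methanol. Eicosanoids quantified by LC-MS.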

[2] = molecular target: T1, Polyunsaturated fatty acid lipoxygenase ALOX15 (Homo sapiens); assay: Activation of 15-LOX in human whole blood assessed as increase in 15-HETE production at 100 uM pre-incubated for 20 mins before stimulation with LPS and A23187 for 120 mins by LC-MS/MS method; format: tissue-based
Outline: (§1)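 Human blood preincubated 20 min at 37 °C with DMSO vehicle or compound in DMSO. LPS added at 100 μg/mL for 24 h at 37 °C, then A23187 at 20 μg/mL final. Samples frozen in liquid nitrogen at time points, lysed by freeze–thaw, with PGB2 internal standard. Analysed by C18 LC-MRM MS, negative ion. Change = control-normalized concentration minus 1, ×100%; 120 min value from AUC.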

[3] = molecular target: T1, Polyunsaturated fatty acid lipoxygenase ALOX15 (Homo sapiens); assay: Activation of 15-LOX in human whole blood assessed as LTB4 production at 100 uM pre-incubated for 20 mins before stimulation with LPS and A23187 for 120 mins in presence of 2 uM 5-LOX inhibitor Zileuton by LC-MS/MS method; format: tissue-based; outline: as §1
[4] = molecular target: T2, Polyunsaturated fatty acid 5-lipoxygenase (Homo sapiens) (UniProt P09917); assay: Activation of human 5-LOX assessed as H2DCFDA oxidation at 100 uM using arachidonic acid substrate incubated for 5 mins by fluorescence assay
T2 sequence (whole entry): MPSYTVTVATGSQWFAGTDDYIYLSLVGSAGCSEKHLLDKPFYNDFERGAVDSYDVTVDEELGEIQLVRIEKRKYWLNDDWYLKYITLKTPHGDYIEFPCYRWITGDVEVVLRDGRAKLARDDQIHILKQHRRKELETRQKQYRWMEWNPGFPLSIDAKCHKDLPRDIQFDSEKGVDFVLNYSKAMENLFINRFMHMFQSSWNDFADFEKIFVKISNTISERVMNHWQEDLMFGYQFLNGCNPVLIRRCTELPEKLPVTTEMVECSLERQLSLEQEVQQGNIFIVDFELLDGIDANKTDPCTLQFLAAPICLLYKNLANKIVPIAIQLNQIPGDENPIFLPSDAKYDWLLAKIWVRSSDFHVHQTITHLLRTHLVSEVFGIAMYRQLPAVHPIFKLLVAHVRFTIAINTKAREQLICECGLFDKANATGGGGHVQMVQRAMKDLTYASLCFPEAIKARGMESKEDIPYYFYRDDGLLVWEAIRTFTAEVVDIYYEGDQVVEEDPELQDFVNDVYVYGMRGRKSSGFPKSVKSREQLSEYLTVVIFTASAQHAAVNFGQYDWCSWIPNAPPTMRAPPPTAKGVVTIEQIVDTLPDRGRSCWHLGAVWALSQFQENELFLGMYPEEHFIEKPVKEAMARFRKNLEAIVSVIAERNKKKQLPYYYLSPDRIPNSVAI
Outline: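 Human 5-LOX activity followed as AA-driven oxidation of H2DCFDA to fluorescent dichlorofluorescein (ex 500/em 520 nm), recorded for 5 min. Compound handled as in the 15-LOX assay.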

[5] = molecular target: T3, Cytosolic phospholipase A2 (Homo sapiens) (UniProt P47712); assay: Inhibition of human cPLA2 assessed as reduction in hydrolysis of 7-hydroxycoumarinyl-gamma-linolenate or 2-oxo-2H-chromen-[…] (6Z,9Z,12Z)-octadeca-6,9,12-trienoate at 100 uM by fluorometry
T3 sequence (whole entry): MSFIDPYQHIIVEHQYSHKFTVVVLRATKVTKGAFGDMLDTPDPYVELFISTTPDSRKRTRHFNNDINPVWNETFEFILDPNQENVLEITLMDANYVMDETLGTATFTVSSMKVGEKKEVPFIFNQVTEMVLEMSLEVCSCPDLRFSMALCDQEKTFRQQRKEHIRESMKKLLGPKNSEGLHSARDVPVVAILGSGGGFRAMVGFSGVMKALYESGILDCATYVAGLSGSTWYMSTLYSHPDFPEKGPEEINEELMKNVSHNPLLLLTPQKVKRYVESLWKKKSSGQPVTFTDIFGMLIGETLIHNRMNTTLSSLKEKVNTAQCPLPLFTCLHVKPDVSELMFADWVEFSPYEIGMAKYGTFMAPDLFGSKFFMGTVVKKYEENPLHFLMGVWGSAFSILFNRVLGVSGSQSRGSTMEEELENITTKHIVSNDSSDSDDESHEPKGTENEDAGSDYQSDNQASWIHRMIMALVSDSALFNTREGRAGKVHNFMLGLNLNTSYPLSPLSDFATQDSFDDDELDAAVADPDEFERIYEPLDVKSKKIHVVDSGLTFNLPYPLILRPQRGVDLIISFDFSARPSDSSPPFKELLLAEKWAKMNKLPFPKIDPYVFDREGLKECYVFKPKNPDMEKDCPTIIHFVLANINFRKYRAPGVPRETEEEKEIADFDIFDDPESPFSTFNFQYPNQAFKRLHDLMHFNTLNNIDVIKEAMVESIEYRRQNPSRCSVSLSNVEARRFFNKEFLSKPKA
Outline: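 Purified human cPLA2 (1 μg/mL final) started the reaction with 7-hydroxycoumarinyl-γ-linolenate substrate. Fluorescence (ex 355/em 460 nm) recorded over 84 min. Compound handled as in the 15-LOX assay.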

Activity [1]: Active | Activity [2]: 33% | Activity [3]: 54% | Activity [4]: < 5% | inhibition [5]: 20%
SMILES: CN1CCN(CC(=O)N2N=C3/C(=C/c4ccccc4)CCCC3C2c2ccccc2)CC1 (stereo not given)

Reference: ChEMBL document CHEMBL3817796, “Discovery of Novel 15-Lipoxygenase Activators To Shift the Human Arachidonic Acid Metabolic Network toward Inflammation Resolution” (J Med Chem, 2016)
